In data set [1] the target is human ΔF508-CFTR (Homo sapiens, UniProt P13569, DEL508-508). Nature of the data set: ΔF508-CFTR corrector activity assay. The format is cell-based. The settings on record: concentration-dependent increase in I− influx in FRT ΔF508-CFTR cells.
The format of data set [2] is physicochemical. The gist of the method:
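Reverse-phase HPLC retention time gave log k (capacity factor). A calibration line of log k against known logP was built from reference compounds and used to convert each test compound's log k to logP.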

Four molecules from article PMC3109609 (Journal of medicinal chemistry, 2010) can be followed below.

“And” between values parts separate entries of the source, which are not always exact repeats. Equal values may be shown once.

`COc1ccc(Cl)cc1Cn1nc(-c2sc(NC(=O)C(C)(C)C)nc2C)cc1C(=O)NCCO` [14j, 1-(5-chloro-2-methoxybenzyl)-N-(2-hydroxyethyl)-3-(4-methyl-2-pivalamidothiazol-5-yl)-1H-pyrazole-5-carboxamide]: the “ΔF508-CFTR corrector activity (in words)” value in data set [1] is given as “retains corrector activity”. Further, the chromatographic logP (commonly a lipophilicity value derived from retention on a column) in data set [2] was found to be 3.5. In turn, `COc1ccc(Cl)cc1Cn1nc(-c2sc(NC(=O)C(C)(C)C)nc2C)cc1C(=O)N1CCOCC1` [14h, N-(5-(1-(5-chloro-2-methoxybenzyl)-5-(morpholine-4-carbonyl)-1H-pyrazol-3-yl)-4-methylthiazol-2-yl)pivalamide] had a chromatographic logP in data set [2] of 4.1. Further, the “logP difference versus bithiazole 1 (lower)” value in data set [2] (14h compared with bithiazole CF corrector 1) was 1.2 log units and ~ 1.2 log units.

On to `COc1ccc(Cl)cc1Nc1nc(-c2sc(NC(=O)C(C)(C)C)nc2C)cs1` [compound 1, reference compound], for which, in data set [2], the chromatographic logP is over 5. For `COc1ccc(NC(=O)c2cc(-c3sc(NC(=O)C(C)(C)C)nc3C)n(-c3ccc(Br)cc3)n2)cc1` [11d, 1-(4-Bromophenyl)-N-(4-methoxyphenyl)-5-(4-methyl-2-pivalamidothiazol-5-yl)-1H-pyrazole-3-carboxamide], the “ΔF508-CFTR corrector activity (in words)” value in data set [1] is listed as “relatively low activity”.
